Screening results from PubChem BioAssay.
NPY-Y1 PAM-ag: potentiates or activates human NPY-Y1 receptor; P25929; activation, % at 3.6 µM; NPY-Y1 expressing cells, potentiator/agonist activation; hit rate 0.37% among 220,000; AID 1304; in the data active means activation above about 33%, passing the limit was not always enough;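 further: cells stimulated with NPY at EC10 then isoproterenol at EC100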
Target sequence (P25929 whole entry, looked up): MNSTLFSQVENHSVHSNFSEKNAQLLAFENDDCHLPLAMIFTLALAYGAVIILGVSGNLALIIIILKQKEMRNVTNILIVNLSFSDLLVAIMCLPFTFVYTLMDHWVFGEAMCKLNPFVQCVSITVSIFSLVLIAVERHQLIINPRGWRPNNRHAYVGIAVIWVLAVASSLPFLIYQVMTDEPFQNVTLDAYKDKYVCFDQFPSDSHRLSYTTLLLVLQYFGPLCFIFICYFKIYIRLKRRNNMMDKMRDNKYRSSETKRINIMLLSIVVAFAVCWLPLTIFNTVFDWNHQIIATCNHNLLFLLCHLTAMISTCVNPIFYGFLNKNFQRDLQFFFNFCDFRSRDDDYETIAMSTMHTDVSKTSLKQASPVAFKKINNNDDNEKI
NPY-Y2 PAM-ag: potentiates or activates human NPY-Y2 receptor | cells expressing NPY-Y2, potentiator/agonist read-out | activation, % at 3.6 µM | hit rate 0.45% among 220,000 | AID 1359; in the data active means activation above about 27%;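 further: cells stimulated with NPY near EC25 plus isoproterenol at EC100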
NPY-Y1 antag: NPY-Y1 (human) receptor antagonism; P25929; HEK293-CNG Y1 cells, membrane potential fluorescence; NPY at EC95, then isoproterenol; inhibition, % at 3.6 µM; hit rate 1% among 200,000; AID 1040;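 active means inhibition above the campaign mean inhibition of all tested compounds plus 3 SD, cut at about 20% in these data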
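Material: Y1- and CNG-channel-expressing HEK293 cells / Probe or stimulus: NPY 25 nM then isoproterenol 1 µM plus Ro 20-1724 25 µM / Doses: 3.6 µM single dose, DMSO 0.4% / Schedule: compound incubation 1 h at room temperature, readout 45 min post-stimulation / Signal: membrane potential fluorescence / Benchmarks: isoproterenol-only wells as full block versus NPY-plus-isoproterenol wells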
NPY-Y2 antag: NPY-Y2 (human) receptor antagonism. inhibition, % at 2.7 µM. NPY-Y2 expressing cells, antagonist mode. P49146. hit rate 0.99% among 140,000
NPY-Y1 ant conf: human NPY-Y1 antagonism, confirmation; HEK293-CNG NPY-Y1, membrane potential fluorescence, cAMP; NPY challenge against isoproterenol-raised cAMP; AID 1254; inhibition, % at 3.6 µM; hit rate 21% among 1,200; shares compounds with NPY-Y1 antag; in the data active means inhibition above about 20%
NPY-Y2 antag ct: counter-screen for NPY-Y1 antagonists: human NPY-Y2 antagonism; shares compounds with NPY-Y1 antag; HEK293 NPY-Y2 CNG membrane potential fluorescence; cells given NPY, then isoproterenol; inhibition, % at 3.6 µM; hit rate 28% among 1,200
Hits are given with their value; – = inactive; · = not tested or not shown. Rows were chosen to be rich in hits. Some 1.9% of all compounds tested hit in one or more screens of this group. Unless noted, no stated cut-off is given here; in the data, active means inhibition above about 17%; inactive means the rest.

SMILES	NPY-Y1 PAM-ag	NPY-Y2 PAM-ag	NPY-Y1 antag	NPY-Y2 antag	NPY-Y1 ant conf	NPY-Y2 antag ct
CCCCNC(=O)c1onc(CSc2cc(C)cc(C)c2)c1C(=O)O	–	–	–	–	·	·
CC(C)n1c(CSCc2ccc(Cl)cc2Cl)n[nH]c1=S	–	–	–	·	·	·
CC(C)c1ccc2c(c1)[C@H]1OCC[C@H]1[C@@H](c1cccs1)N2	–	–	–	–	·	·
CCCCCCCCCCC[C@@H](C[C@@H]1OC(=O)[C@H]1CCCCCC)OC(=O)[C@H](CC(C)C)NC=O	–	–	–	·	·	·
C/C(=N\Nc1nc2ccccc2s1)c1ccc(Br)s1	–	–	31	·	–	20
CCCCCCCCCC[n+]1cccc2c3ccccc3ccc21	–	–	50	·	48	37
CCOC(=O)C1(Cc2ccccc2)CCN(Cc2cc(OC)c3c(c2)OCO3)CC1	–	–	25	·	–	–
Cn1ccnc1C1CCCCN1Cc1nc(-c2ccc(Cl)cc2)no1 (stereo not given)	–	–	43	·	–	–
CCOc1cc(/C=N/NC(=O)C(C)Sc2ccccc2)ccc1O (stereo not given)	–	–	–	·	·	·
CC(C)COc1ccc(Br)cc1CNC(C)(C)C	–	–	28	·	–	–
Cn1c(=O)cc(SCC(=O)NCCCN2CCN(c3ccccc3F)CC2)c2ccccc21	–	–	21	–	–	–
N#CC(C#N)C(c1ccsc1)c1c(-c2ccccc2)[nH][nH]c1=O (stereo not given)	–	–	24	–	34	34
COc1ccc(C(c2nnnn2Cc2ccccc2)N2CCN(C(=O)c3ccco3)CC2)cc1 (stereo not given)	–	–	–	–	·	·
Cc1c(Nc2ccc(C=O)cc2)c(=O)n(-c2ccccc2)n1C	–	–	–	·	·	·
O=C(c1c[nH]c2ccc(F)cc2c1=O)N1CCCCCC1	–	–	–	–	·	·
COc1cccc(Oc2c(C)oc3c(CN4CCCC4)c(O)ccc3c2=O)c1	–	–	·	·	·	·
Cc1cc(C(=O)Cn2nc(C(=O)O)c3ccccc3c2=O)c(C)n1-c1cccc(C(F)(F)F)c1	–	–	·	·	·	·
CN(C1CCCCC1)S(=O)(=O)Cc1ccccc1	–	–	25	–	–	–
COC(=O)c1c(NC(=O)CN2CCC(C(N)=O)CC2)c2c(C)cccc2n1C	–	–	–	–	·	·
c1ccc2c(c1)OCC(c1nnc3sc(-c4cnccn4)nn13)O2 (stereo not given)	–	–	–	–	·	·
CC(C)CCn1c(Oc2ccccc2Cl)nc2c1c(=O)n(C)c(=O)n2C	–	–	36	–	–	–
O=C(O)CCCCCCC1C(=O)NC(=O)N1CCC(O)C1CCCCC1 (stereo not given)	–	–	24	–	28	21
CCCCOC(=O)c1ccc(NC(=O)COC(=O)CSc2nc(C)cc(C)n2)cc1	–	–	–	–	·	·
COc1cccc(CN(C)CC(=O)Nc2ccccc2C(C)C)c1	–	–	–	·	·	·
O=C(CSc1ccc(Cl)cc1)N1CCN(c2ncc(C(F)(F)F)cc2Cl)CC1	–	–	23.8	–	–	–
SMILES	NPY-Y1 PAM-ag	NPY-Y2 PAM-ag	NPY-Y1 antag	NPY-Y2 antag	NPY-Y1 ant conf	NPY-Y2 antag ct
c1ccc(-c2nc3cnccn3c2Nc2ccc3c(c2)OCCO3)cc1	–	–	37	–	–	–
COc1cccc(C(C(=O)NC2CCCC2)N(C(=O)c2ccco2)c2ccc(-n3cnnn3)c(C)c2)c1OC (stereo not given)	–	–	–	·	·	·
Cc1cccc(C)c1OCCNC(=O)OCc1ccccc1	–	–	–	·	·	·
O=C(/C(=N\Nc1ccccc1)Sc1nnnn1-c1ccccc1)c1ccccc1	–	–	–	–	·	·
CCCC(OC(=O)CN1C(=O)COc2ccccc21)C(=O)NC1CCCC1 (stereo not given)	–	–	24.0	–	–	–
COC(=O)c1c(NC(=O)CN2CCCC(C)C2)c2c(C)cccc2n1C (stereo not given)	–	–	32.5	–	–	–
CCN(CC)Cc1c(C(=O)N2CCc3ccccc3C2)nc2ccc(Cl)cn12	–	–	–	·	·	·
Cc1ccc(S(=O)(=O)N(CC(=O)NCCC2=CCCCC2)Cc2ccccc2)cc1	–	–	21	–	–	–
O=C(c1cnc2c(c1)COc1ccc(Cl)cc1-2)c1ccccc1O	–	–	22	–	–	–
CCCn1nc(NS(C)(=O)=O)c2cc3cccc(C)c3nc21	–	–	27.1	–	–	–
CC1CCCN(S(=O)(=O)c2ccc(S(=O)(=O)NC(C)c3cccs3)cc2)C1 (stereo not given)	–	–	–	–	·	·
O=C(NC(=S)NCc1ccc(F)cc1)c1ccccc1	–	–	23.3	–	–	–
CCC(C)(C(=O)NC1CCCC1)N(Cc1ccco1)C(=O)c1ccc2c(c1)OCO2 (stereo not given)	–	–	37	–	–	–
C#CCn1c(C)cc(C)c(S(=O)(=O)c2ccccc2)c1=O	–	–	–	·	·	·
COc1ccc(C(=O)NC(=S)Nc2ccc(CN3CCCCC3)cc2)cc1Cl	–	–	27.8	·	–	22.9
CCc1ccccc1NC(=S)/N=C(\N)Nc1nc(C)c2cc(C)ccc2n1	–	–	–	–	·	·
CCOC(=O)CSc1nnc(-c2ccccc2OC)o1	–	–	–	–	·	·
COc1ccc(N2CCc3c(C)nc4c(OC)cc(OC)cc4c32)cc1	–	–	34	·	26	24
CN(C)CCCN(C(=O)CCc1ccccc1)c1nc2c(F)cccc2s1	–	–	–	–	·	·
Cc1cc(C)n2c(SCC(=O)Nc3ccc(F)cc3)nnc2n1	–	–	·	·	·	·
CC(C)c1ccc(S(=O)(=O)c2n[nH]n3c2nc(=O)c2ccccc23)cc1	–	–	–	–	·	·
COc1ccc(-c2cc(-c3n[nH]c(=S)n3-c3ccccc3OC)[nH]n2)cc1	–	–	32	–	37	66
Cc1cc(-c2ccccc2)nc(Oc2cccc(C(F)(F)F)c2)c1S(C)(=O)=O	–	–	29	–	–	–
Cc1c(N2C(=O)CSC2=S)c(=O)n(-c2ccccc2)n1C	–	–	26	·	–	–
CC(C)NC(=O)CSc1nnc(-c2ccncc2)n1-c1ccccc1	–	–	–	–	·	·
O=C(COC(=O)COc1ccccc1)Nc1ccc(S(=O)(=O)N2CCOCC2)cc1	–	–	–	·	·	·
O=C(O)CSc1c[nH]c2ccccc12	–	–	–	–	·	·
O=c1c2ccccc2nc(SCc2ccccc2)n1Cc1ccco1	–	–	–	–	·	·
CC(=O)n1cc([C@@H]2C=C(C(=O)Nc3ccccc3)O[C@H](OCc3ccc(CO)cc3)C2)c2ccccc21	–	–	34.3	·	–	–
CCC(=O)Nc1c2c(nn1-c1ccc(OC)cc1)CS(=O)C2 (stereo not given)	–	–	–	–	·	·
